Compound activity (PubChem BioAssay)
A selection: hits, their analogues and other compounds. The true share with any hit is near 2.3%.
ATG4B inh – inhibitors of human ATG4B cysteine protease. Q9Y4P1. ATG4B cleavage of LC3-PLA2, NBD-HPC fluorescence, 1 h. inhibition, % at 8.33 µM. hit rate 0.51% among 340,000; in the data active = inhibition above about 40%
Target sequence (Q9Y4P1 whole entry, looked up): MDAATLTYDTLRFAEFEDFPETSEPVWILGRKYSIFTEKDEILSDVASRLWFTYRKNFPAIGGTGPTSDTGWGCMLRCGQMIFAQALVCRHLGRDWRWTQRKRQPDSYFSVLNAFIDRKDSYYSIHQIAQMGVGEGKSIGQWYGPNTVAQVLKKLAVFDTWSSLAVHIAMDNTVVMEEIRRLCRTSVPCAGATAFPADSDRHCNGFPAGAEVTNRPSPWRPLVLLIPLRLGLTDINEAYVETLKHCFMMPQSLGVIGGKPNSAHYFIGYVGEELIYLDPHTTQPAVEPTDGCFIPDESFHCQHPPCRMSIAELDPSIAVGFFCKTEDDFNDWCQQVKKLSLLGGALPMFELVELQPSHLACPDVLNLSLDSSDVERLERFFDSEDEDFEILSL
CAL PDZ FP-1 – human CAL PDZ-peptide interaction inhibition | Q9HD26 | purified CAL PDZ, TMR-peptide fluorescence polarization, 1 h | inhibition, % at 20 µM | hit rate 0.02% among 330,000 | AID 504414;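 active = highest replicate inhibition of at least 40%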;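 note: plate controls were DMSO neutral control wells for no effect and unlabeled competitor peptide control wells for full effect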
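Test system: tagged CAL PDZ domain / Buffer or medium: sodium phosphate/NaCl buffer pH 7.4 with TCEP, IgG, Thesit / Reagent: TMR-labelled reporter peptide T*-PRC34 bound in PDZ groove / Compound dosing: single point, 20 µM / Schedule: 1 h incubation at room temperature before polarization reading / Technique: fluorescence polarization (mP) / Benchmarks: unlabelled peptide, DMSO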
SR-BI uptake up – enhances SR-BI lipid uptake from DiI-HDL. CHO ldlA[mSR-BI] cells, DiI-HDL uptake fluorescence, 3 h; 100 = double the neutral-control signal. activation, % at 12.5 µM. hit rate 0.096% among 320,000. AID 504775;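 active = mean replicate activation of at least 60% and every replicate at or above 60%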;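 note: 0% = median plate neutral-control signal and 100% = twice that signal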
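Assay system: CHO ldlA[mSR-BI] cells, LDL receptor-null, SR-BI overexpressing; medium: Ham's F12 with 0.5% BSA, HEPES 25 mM, pH 7.4; also added: DiI-HDL 10 µg/mL; timing: 3 h uptake period with compound, 37 °C; signal: DiI fluorescence, bottom read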
CAL PDZ FP-2 – blocks peptide binding to the human CAL PDZ domain | Q9HD26 | purified CAL PDZ, TMR-peptide fluorescence polarization, 1 h | inhibition, % at 24.9 µM | hit rate 0.92% among 300,000;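 active = mean inhibition of at least 30% with at least half of replicates also reaching 30%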;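 note: 0% = DMSO neutral control and 100% = excess unlabeled competitor peptide PRC23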
SR-BI HDL uptake – inhibitors of mouse SR-BI mediated HDL lipid uptake; Q61009; ldlA[mSR-BI] CHO cells, DiI-HDL uptake fluorescence, 3 h; hit rate 0.96% among 320,000; AID 488896; inhibition, % at 12.5 µM;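 active = mean replicate inhibition of at least 70% and a set share of replicates each scoring 70 or more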;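 note: 0% = median of neutral control wells and 100% = median of positive control wells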
Starred values were filed as active, the others as inactive; · = no result given.

SMILES	ATG4B inh	CAL PDZ FP-1	SR-BI uptake up	CAL PDZ FP-2	SR-BI HDL uptake
N/C(=N\N=C\c1ccco1)SC1CC(=O)N(c2ccc(C(=O)O)cc2)C1=O (stereo not given)	-11	0	60*	2	-60
CCOC(=O)c1ccc(Cl)c(NC(=O)c2ccc(-c3ccccc3)cc2)c1	-2	1	-57	-18	57
COc1cccc(/C=N\NC(=O)c2ccc(Cn3cc(Br)c([N+](=O)[O-])n3)o2)c1O	1	-2	-101	7	101*
COc1cc(OC)cc(C(=O)Nc2nc(CC(=O)NCCc3ccccc3)cs2)c1	3	-3	-81	-2	81*
Cc1cc(C)c(S(=O)(=O)NCC2CCC(C(=O)NCCCN3CCOCC3)CC2)c(C)c1 (stereo not given)	-1	-1	-6	-2	6
COCc1ccc(C(=O)N2CCCC(Nc3ccc4c(c3)OCCO4)C2)o1 (stereo not given)	-5	-1	36	0	-36
CC(O)C(NC=C1C(=O)OC(C)(C)OC1=O)C(=O)O (stereo not given)	0	·	8	-6	-8
O=C(Nc1ccccc1N1CCOCC1)c1cc2c(s1)CCCCC2	1	-2	-57	-3	57
Cc1ccc(Nc2ccc(S(=O)(=O)N3CCOCC3)cc2[N+](=O)[O-])c(C)c1	2	0	0	0	0
Cn1c(=N)n(CC(=O)c2ccc(Br)s2)c2ccccc21	9	·	-8	-6	8
O=C(Cc1coc2cc(O)ccc12)N1CCN(S(=O)(=O)c2ccc(Br)cc2)CC1	-21	-3	-20	3	20
O=C(Nc1ccc(F)cc1F)C1CCCN1S(=O)(=O)c1cccc2nsnc12 (stereo not given)	-1	-1	2	-3	-2
O=C1C(NS(=O)(=O)c2cccs2)=C(N2CCN(Cc3ccccc3)CC2)C(=O)c2ccccc21	8	-1	·	-6	·
Nc1c(N(CCC2=CCCCC2)C(=O)COc2ccc([N+](=O)[O-])cc2)c(=O)[nH]c(=O)n1Cc1ccccc1	-16	-1	-1	56*	1
CCOC(=O)c1sc(-c2ccccc2)cc1NC(=O)Nc1ccc([N+](=O)[O-])cc1	5	0	-78	-1	78*
O=C1c2cc(S(=O)(=O)NCCO)ccc2-c2ccc(S(=O)(=O)NCCO)cc21	-10	0	-1	2	1
COc1cccc(-c2csc(N3CCN(C(=S)Nc4ccccc4)CC3)n2)c1	7	0	-68	-6	68
CCNC(=O)COC(=O)c1ccc(-n2nc(C)cc2C)cc1	-2	-1	-11	3	11
CN(CCc1ccccc1)C(=O)c1ccc(NC(=O)Cc2ccc(NC(=O)C3CCN(S(=O)(=O)c4cccc([N+](=O)[O-])c4)CC3)cc2)cc1	-4	0	-7	-2	7
CCOCCc1nnc(NC(=O)CS(=O)(=O)c2ccc(C)cc2)s1	-5	0	8	93*	-8
Cc1ccc(NC(=O)c2ccc(S(=O)(=O)N3CCC(C)CC3)cc2)nc1	-18	0	-24	48*	24
COc1ccc(CCC(=O)Nc2ncc(C)s2)cc1OC	-5	-1	-3	50*	3
Cc1ccnc2nc(C(=O)NCc3ccccc3)nn12	-3	8	10	197*	-10
Cc1ccc(S(=O)(=O)Nc2cccc3cccnc23)cc1	0	-1	-19	42*	19
CCc1c(C)nc2cc(-c3ccc(OC)c(OC)c3)nn2c1NCC1CC1	3	·	-89	-2	89*
SMILES	ATG4B inh	CAL PDZ FP-1	SR-BI uptake up	CAL PDZ FP-2	SR-BI HDL uptake
CN(C(=O)COC(=O)c1ccc(Cl)cc1N)C1CCCCC1	-9	0	-16	34*	16
CCCN1C(=O)c2ccccc2NC1c1ccc(Cl)c(Cl)c1 (stereo not given)	25	0	13	-5	-13
CC(C)Cn1c(-c2ccc(Br)cc2)c[nH]c1=S	0	0	-44	-1	44
Cc1nc(N/N=C/c2ccc(O)cc2)c2cnn(-c3ccccc3)c2n1	-10	-2	-75	2	75*
CC1(C)C2CCC13CS(=O)(=O)N[C@@H]3C2 (stereo not given in full)	-15	-2	118*	-2	-118
Cc1ccc(-c2nc(NC(=O)c3cc(C(C)(C)C)nn3C)sc2C)cc1Cl	3	0	-73	-1	73*
